In publication PMC4351917 (Journal of medicinal chemistry, 2014):
Marks after values point to notes of the source that are not given here.

How the values were obtained:
[1] = Lipophilicity by RP-HPLC retention factors; format: physicochemical; settings: for log kw: 0.1% TFA water/MeOH, values extrapolated to 0% MeOH; for log k30: mobile phase containing 30% MeOH
[2] = Stability in aqueous media under physiologically relevant conditions; format: physicochemical; settings: PBS (pH 7.4 and 6.0), 37 °C, 0.5 mM
Method in brief: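 Each complex (0.5 mM) was incubated at 37 °C for 24 h in water, PBS pH 7.4, PBS pH 6.0 and 0.05 M HCl (pH 1.5). Samples taken at 1 and 24 h were analysed by isocratic RP-HPLC on a C18 column at 25 °C, with 0.1% TFA water/MeOH adjusted for elution within 15 min and UV detection at 210 nm.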

[3] = system: A549 (nonsmall cell lung cancer); settings: read-out: IC50, 96 h A549; MTT assay, exposure 96 h; cited from earlier work
[4] = Platinum concentration in mouse tissues and serum by ICP-MS; format: in vivo, Balb/c mice; settings: for serum platinum level: CT-26 mice
CH1 (ovarian carcinoma) [5] = settings: read-out: IC50, 96 h CH1; MTT assay, exposure 96 h; cited from earlier work
SW480 (colon carcinoma) [6] = settings: read-out: IC50, 96 h SW480; MTT assay, exposure 96 h; cited from earlier work
CH1 (ovarian carcinoma) [7] = test: MTT cytotoxicity assay, CH1; format: cell-based, human; settings: CH1 cells
Method in brief: (§1)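 Adherent cells grown in MEM with 10% FBS, pyruvate, NEAA and glutamine, without antibiotics. Seeded per well at 1.0 × 10³ for CH1 and 2.0 × 10³ for SW480, then settled for 24 h. Serial dilutions of test compound in medium were applied for 96 h continuous exposure at 37 °C. MTT was added for 4 h, formazan dissolved in DMSO, and read at 550 nm (ref 690 nm). IC₅₀ was interpolated from concentration–effect curves, ≥3 independent experiments in triplicate.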

SW480 (colon carcinoma) [8] = test: MTT cytotoxicity assay, SW480; format: cell-based, human; settings: SW480 cells
Method in brief: as §1

Aqueous solubility = format: physicochemical; settings: water
[9] = Reduction by sodium ascorbate, RP-HPLC; format: physicochemical; settings: 15-fold excess sodium ascorbate
[10] = system: L1210 murine leukemia cells; test: Antileukemic activity in vivo; parameters: species or system female DBA/2J × Balb/c SCID F1 mice; settings: L1210 leukemia-bearing mice
[11] = General toxicity in the animal experiments; settings: all in vivo experiments, 10-30 mg/kg i.p., mice
Method in brief: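 Test compound in water, given i.p. L1210 model: female DBA/2J × Balb/c SCID F1 mice, 1 × 10⁵ cells i.p. on day 0, dosed 10, 20, 30 mg/kg on days 1, 5, 9, with daily observation and body weight. CT-26 model: female Balb/c mice aged 6–8 weeks, 5 × 10⁵ cells s.c. into the flank, 30 mg/kg on days 4, 7, 11, 14, with daily distress checks.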

[12] = 9 mg/kg i.v. days 4, 7, 11, 14, day 15
[13] = 30 mg/kg i.p. days 4, 7, 11, 14, day 15

Question: For `NCCN.O=C1[O][Pt]2([O]C(=O)C13CCC3)[O]C(=O)C1(CCC1)C(=O)[O]2` [1d, (OC-6-22)-Bis(1,1-cyclobutanedicarboxylato)ethane-1,2-diamineplatinum(IV)], which log kw [1] is on record?
Answer: The log kw was 1.28 ± 0.01.

Question: And the “log k30” value [1]?
Answer: Its value is 0.28 ± 0.01.

Question: With `CCN.CCN.O=C([O-])CC(=O)[O-].O=C([O-])CC(=O)[O-].[Pt+4]` [2b, (OC-6-22)-Bis(ethylamine)bis(malonato)platinum(IV)] as the compound, how does the “decomposition after 24 h of incubation in PBS solution” value [2] read?
Answer: Its value is less than 10%.

Question: With `N.N.O=C([O-])C1(C(=O)[O-])CCC1.[Pt+2]` [carboplatin, reference compound] as the compound, how does the log kw [1] read?
Answer: Its log kw is −0.36 ± 0.04^c.

Question: What about the “log k30” value [1] of the same compound?
Answer: The value was −0.80 ± 0.01.

Question: And the IC50 [3]?
Answer: The IC50 was 91000 ± 10000 nM.

Question: With `O=C1[O][Pt]2([NH][C@@H]3CCCC[C@H]3[NH]2)[O]C1=O` [oxaliplatin, reference compound] as the compound, how does the serum platinum level ([4]; 9 mg/kg i.v. days 4, 7, 11, 14, 24 h after last application) read?
Answer: Its serum platinum level is ~ 0.3 μg/mL.

Question: And the platinum in kidney [4, 12]?
Answer: The platinum in kidney was ~ 4.5 μg/g.

Question: What about the platinum in liver [4, 12] of the same compound?
Answer: The platinum in liver was ~ 2 μg/g.

Question: What about the IC50 [3] of the same compound?
Answer: The IC50 was 980 ± 210 nM.

Question: What about the IC50 (CH1 (ovarian carcinoma) [5]) of the same compound?
Answer: Its IC50 is 180 ± 10 nM.

Question: And the IC50 (SW480 (colon carcinoma) [6])?
Answer: The IC50 was 290 ± 50 nM.

Question: Which results are given for `CC(=O)[O][Pt]([NH2])([Cl])([Cl])([NH]C1CCCCC1)[O]C(C)=O` [satraplatin, reference compound]?
Answer: log kw [1]: 1.63 ± 0.04; log k30 [1]: 0.68 ± 0.01

Question: Which results are given for “(OC-6-22)-((1R,2R)-Diaminocyclohexane)bis(malonato)-platinum(IV) [4b]”?
Answer: log kw [1]: −0.11 ± 0.01; log k30 [1]: −0.65 ± 0.02; times more potent than 1b (CH1 (ovarian carcinoma) [7]; versus 1b): 4 times; times more potent than 2b (CH1 (ovarian carcinoma) [7]; versus 2b): 12 times; potency relative to 3b (CH1 (ovarian carcinoma) [7]; versus 3b): twice as potent; activity relative to 5b (CH1 (ovarian carcinoma) [7]; versus 5b): same activity; times more active than 1b, 2b, and 3b (SW480 (colon carcinoma) [8]; versus 1b, 2b and 3b): at least 8 times; times more active than 5b (SW480 (colon carcinoma) [8]; versus 5b): 6 times; decomposition after 24 h of incubation in PBS solution [2]: no decomposition products were observed; aqueous solubility (Aqueous solubility): > 15 mM; complex still in its native form ([9]; PBS pH 7.4, 37 °C, after 20 h): more than 90%; complex intact ([9]; unbuffered water, 37 °C, after 24 h): ~ 95%; effect on survival ([10]; 10 mg/kg i.p. on days 1, 5, 9): no effect on the survival; mice being cured ([10]; 30 mg/kg i.p. on days 1, 5, 9, n = 4): 3/4; serum platinum level ([4]; 30 mg/kg i.p. days 4, 7, 11, 14, 24 h after last application): ~ 3 μg/mL; platinum in kidney [4, 13]: ~ 10.5 μg/g; platinum in liver [4, 13]: ~ 15 μg/g; platinum in lung [4, 13]: ~ 5 μg/g; platinum in sciatic nerve [4, 13]: ~ 1.8 μg/g; platinum in tumor tissue [4, 13]: ~ 5 μg/g; serum platinum circulation compared to oxaliplatin-treated mice ([4]; 4b 30 mg/kg i.p. versus oxaliplatin 9 mg/kg i.v., 24 h after last application): 10 times; tolerability / signs of toxicity (fatigue, weight loss) [11]: well-tolerated with no signs of toxicity
